The source made the active and inactive calls. No cut-off for these calls is given here.
Tests used:
HUVEC [1] = assay: Antivascular activity against HUVEC assessed as reduction in tube formation at 1 microM incubated for 6 hrs by matrigel based inverted fluorescence microscopic analysis; format: functional; details: Homo sapiens
Summary of the method: (§1)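 Matrigel polymerized 30 min at 37 °C. HUVECs in ECM medium with 20% FBS seeded at 5 × 10⁴/well with compound at 0, 0.1, 0.5 or 1 μM. After 6 h, tubule formation was photographed under an inverted microscope (×100).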

MCF7 [2] = assay: Reduction in VEGF-A expression in human MCF7 cells at 50 to 100 nM incubated for 24 hrs by Western blot analysis; format: functional, cell-based; details: dose 50-100 nM
Summary of the method: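 MCF-7 cells treated with compound at various concentrations for 24 h. VEGF-A protein assessed by western blot (RIPA lysis, SDS-PAGE, nitrocellulose transfer, ECL detection) with quantitative densitometry. Mean ± SD, three independent experiments.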

HUVEC [3] = assay: Antivascular activity against HUVEC assessed as disruption of vascular structure incubated for 6 hrs by matrigel based inverted fluorescence microscopic analysis; format: functional, cell-based; details: Homo sapiens, dose 0.1-1 µM
Summary of the method: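 Capillary-like networks were formed by HUVECs on Matrigel over 6 h, then exposed to vehicle or compound (0.1, 0.5, 1 μM) in serum-free DMEM for 6 h and photographed. Remaining tubes were counted; disruption = [1 − (tubes treated/tubes vehicle)] × 100%.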

A549 = assay: Antiproliferative activity against human A549 cells assessed as reduction in cell growth incubated for 72 hrs by MTT assay; format: functional, cell-based; details: A549, 72 h
Summary of the method: (§2)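 Log-phase cells seeded at 5 × 10³/well and grown 24 h, then exposed to graded compound concentrations for 72 h. MTT (5 mg/mL) added for 4 h; formazan dissolved in DMSO and absorbance read at 490 nm. IC50 calculated from growth inhibition; means ± SD of triplicate experiments.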

MCF7 [4] = assay: Induction of cell cycle arrest in human MCF7 cells assessed as accumulation in G1 phase at 5 nM incubated for 24 hrs by PI staining based flow cytometry analysis (reference value: 63.70 %); format: functional
MCF7 [5] = assay: Disruption of microtubule organization in human MCF7 cells assessed as breakage and abnormal spindle formation incubated for 6 hrs by immunofluorescence based laser scanning confocal microscopic analysis; format: functional, cell-based; details: dose 10-100 nM
Summary of the method: (§3)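 MCF-7 cells (3 × 10⁴) grown 24 h in confocal dishes, then treated 6 h with compound. Fixed in prewarmed 4% paraformaldehyde, permeabilized with 0.5% Triton X-100, blocked with 10% goat serum. Stained with mouse anti-tubulin (4 °C overnight), Alexa Fluor 488 secondary, and DAPI. Imaged by laser scanning confocal microscopy.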

HUVEC [6] = assay: Antimigratory activity against human HUVEC assessed as cell migration rate at 0.5 uM incubated for 12 hrs by wound healing assay (reference value: 68.5 %); format: functional
HUVEC [7] = assay: Downregulation of MMP-9 protein expression in HUVEC at 0.05 to 1 uM incubated for 24 hrs by Western blot analysis; format: functional; details: Homo sapiens, dose 0.05-1 µM
Summary of the method: (§4)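 HUVECs exposed to various compound concentrations for 24 h. MMP-9 and TIMP-1 measured by western blot: RIPA lysates, equal protein loads on 8–12% SDS-PAGE, nitrocellulose transfer, primary antibodies overnight at 4 °C, HRP secondary, ECL detection.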

HUVEC [8] = assay: Antivascular activity against HUVEC assessed as reduction in tube formation at 0.1 microM incubated for 6 hrs by matrigel based inverted fluorescence microscopic analysis; format: functional, cell-based; details: Homo sapiens; summary of the method: as §1
MCF7 [9] = assay: Disruption of microtubule organization in human MCF7 cells assessed as microtubules shrinkage around the nucleus at 10 nM incubated for 6 hrs by immunofluorescence based laser scanning confocal microscopic analysis; format: functional, cell-based; summary of the method: as §3
HeLa = assay: Antiproliferative activity against human HeLa cells assessed as reduction in cell growth incubated for 72 hrs by MTT assay; format: functional, cell-based; summary of the method: as §2
MCF7 [10] = assay: Induction of cell cycle arrest in human MCF7 cells assessed as accumulation in G2/M phase at 10 nM incubated for 24 hrs by PI staining based flow cytometry analysis (reference value: 16.81 %); format: functional
WI-38 = assay: Cytotoxicity against human WI-38 cells assessed as reduction in cell growth incubated for 72 hrs by MTT assay; format: cell-based; details: WI-38, 72 h; summary of the method: as §2
HUVEC [11] = assay: Upregulation of TIMP-1 protein expression in HUVEC at 0.05 to 1 uM incubated for 24 hrs by Western blot analysis; format: functional; details: Homo sapiens, dose 0.05-1 µM; summary of the method: as §4
MCF7 [12] = assay: Induction of cell cycle arrest in human MCF7 cells assessed as reduction in Cdc2 expression incubated for 24 hrs by Western blot analysis; format: functional, cell-based; details: dose 10-100 nM
Summary of the method: (§5)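 MCF-7 cells treated 24 h with 0, 10, 50 or 100 nM compound and lysed in RIPA buffer. Equal protein loads separated by 8–12% SDS-PAGE, transferred to nitrocellulose and blocked with 5% milk. Probed overnight at 4 °C with primary antibodies to Cdc25c, Cdc2 and Cyclin B1, then HRP secondary, with ECL detection. Densitometry averaged from two independent experiments.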

MCF7 [13] = assay: Induction of cell cycle arrest in human MCF7 cells assessed as reduction in CyclinB1 expression incubated for 24 hrs by Western blot analysis; format: functional, cell-based; details: dose 10-100 nM; summary of the method: as §5
HUVEC [14] = assay: Antimigratory activity against human HUVEC assessed as cell migration rate at 1 uM incubated for 12 hrs by wound healing assay (reference value: 68.5 %); format: functional
HUVEC [15] = assay: Antimigratory activity against human HUVEC assessed as cell migration rate at 0.5 uM incubated for 24 hrs by wound healing assay (reference value: 100 %); format: functional
MCF7 [16] = assay: Induction of cell cycle arrest in human MCF7 cells assessed as accumulation in G1 phase at 10 nM incubated for 24 hrs by PI staining based flow cytometry analysis (reference value: 63.70 %); format: functional
MCF7 [17] = assay: Disruption of microtubule organization in human MCF7 cells assessed as microtubules spindle shrinkage around the centre of the cell at 100 nM incubated for 6 hrs by immunofluorescence based laser scanning confocal microscopic analysis; format: functional; summary of the method: as §3
HepG2 = assay: Antiproliferative activity against human HepG2 cells assessed as reduction in cell growth incubated for 72 hrs by MTT assay; format: functional, cell-based; details: HepG2, 72 h; summary of the method: as §2
HUVEC [18] = assay: Antimigratory activity against human HUVEC assessed as cell migration rate at 1 uM incubated for 24 hrs by wound healing assay (reference value: 100 %); format: functional
MCF7 [19] = assay: Induction of cell cycle arrest in human MCF7 cells assessed as accumulation in S phase at 10 nM incubated for 24 hrs by PI staining based flow cytometry analysis (reference value: 19.50 %); format: functional
MCF7 [20] = assay: Induction of apoptosis in human MCF7 cells; format: functional, cell-based
HCT-116 = assay: Antiproliferative activity against human HCT-116 cells assessed as reduction in cell growth incubated for 72 hrs by MTT assay; format: functional, cell-based; details: HCT-116, 72 h; summary of the method: as §2
HUVEC [21] = assay: Antimigratory activity against human HUVEC assessed as cell migration rate at 0.1 uM incubated for 24 hrs by wound healing assay (reference value: 100 %); format: functional
HUVEC [22] = assay: Antiinvasive activity against human HUVEC incubated for 24 hrs by crystal violet staining based inverted fluorescence microscopic transwell assay; format: functional, cell-based; details: dose 0.05-1 µM
Summary of the method: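 Transwell inserts pre-coated with Matrigel (5 h, 37 °C). Cells in serum-free medium with 0, 0.05, 0.1, 0.5 or 1 μM compound were added to the upper well at 5 × 10⁵ cells/mL; the lower chamber held ECM with 10% FBS. After 24 h at 37 °C, invaded cells were methanol-fixed, stained with 0.1% crystal violet and counted in three random fields. Mean ± SD, three independent experiments.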

MCF7 [23] = assay: Antiproliferative activity against human MCF7 cells assessed as reduction in cell growth incubated for 72 hrs by MTT assay; format: functional, cell-based; details: MCF7, 72 h; summary of the method: as §2
HUVEC [24] = assay: Antivascular activity against HUVEC assessed as reduction in tube formation incubated for 6 hrs by matrigel based inverted fluorescence microscopic analysis; format: functional, cell-based; details: Homo sapiens, dose 0.1-1 µM; summary of the method: as §1
MCF7 [25] = assay: Induction of cell cycle arrest in human MCF7 cells assessed as accumulation in G2/M phase at 5 nM incubated for 24 hrs by PI staining based flow cytometry analysis (reference value: 16.81 %); format: functional
HUVEC [26] = assay: Cytotoxicity against HUVEC cells assessed as reduction in cell growth incubated for 72 hrs by MTT assay; format: cell-based; details: Homo sapiens; summary of the method: as §2
HUVEC [27] = assay: Antimigratory activity against human HUVEC assessed as cell migration rate at 0.1 uM incubated for 12 hrs by wound healing assay (reference value: 68.5 %); format: functional
Sus scrofa = species on record: Sus scrofa; assay: (§6) Inhibition of pig brain tubulin polymerization by spectrophotometric method; format: tissue-based
Summary of the method: (§7)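 Pig brain tubulin, purified by three assembly/disassembly cycles and phosphocellulose chromatography, mixed with compound at various concentrations. Buffer: PEM (100 mM PIPES, 1 mM MgCl₂, 1 mM EGTA) with 1 mM GTP and 5% glycerol. Polymerization followed at 37 °C by light scattering at 340 nm; plateau absorbance used for calculation.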

[28] = as §6; format: tissue-based, Sus scrofa; summary of the method: as §7
MCF7 [29] = assay: Induction of cell cycle arrest in human MCF7 cells assessed as reduction in Cdc25c expression incubated for 24 hrs by Western blot analysis; format: functional, cell-based; details: dose 10-100 nM; summary of the method: as §5
MCF7 [30] = assay: Induction of cell cycle arrest in human MCF7 cells assessed as accumulation in S phase at 5 nM incubated for 24 hrs by PI staining based flow cytometry analysis (reference value: 19.50 %); format: functional

SMILES: COc1ccc2c(N(C)c3cc(OC)c(OC)c(OC)c3)n[nH]c2n1
- inhibition at 1 µM (HUVEC [1]): 100%
- inhibition (MCF7 [2]): Active
- Activity (HUVEC [3]): Dose-dependent effect
- IC50 (A549): 6 µM
- Activity (MCF7 [4]): 26.47%
- Activity (MCF7 [5]): Dose-dependent effect
- Activity (HUVEC [6]): 11.3%
- inhibition (HUVEC [7]): Active
- Activity (HUVEC [8]): Active
- Activity (MCF7 [9]): Active
- IC50 (HeLa): 0.21 µM
- Activity (MCF7 [10]): 80.73%
- IC50 (WI-38): 23.4 µM
- Activity (HUVEC [11]): Active
- Activity (MCF7 [12]): Dose-dependent effect
- Activity (MCF7 [13]): Dose-dependent effect
- Activity (HUVEC [14]): 10.9%
- Activity (HUVEC [15]): 26.6%
- Activity (MCF7 [16]): 9.16%
- Activity (MCF7 [17]): Active
- IC50 (HepG2): 4.79 µM
- Activity (HUVEC [18]): 22.4%
- Activity (MCF7 [19]): 10.11%
- Activity (MCF7 [20]): inactive
- IC50 (HCT-116): 0.26 µM
- Activity (HUVEC [21]): 26.4%
- Activity (HUVEC [22]): Dose-dependent effect
- IC50 (MCF7 [23]): 0.067 µM
- Activity (HUVEC [24]): Dose-dependent effect
- Activity (MCF7 [25]): 63.5%
- IC50 (HUVEC [26]): 23.5 µM
- Activity (HUVEC [27]): 12.4%
- inhibition (Sus scrofa): Dose-dependent effect
- IC50 [28]: 14 µM
- Activity (MCF7 [29]): Dose-dependent effect
- Activity (MCF7 [30]): 10.02%

Source: ChEMBL document CHEMBL4680339, “Synthesis and bioevaluation of N-(3,4,5-trimethoxyphenyl)-1H-pyrazolo[3,4-b]pyridin-3-amines as tubulin polymerization inhibitors with anti-angiogenic effects” (Bioorg Med Chem, 2021)
